# Test results published in ChEMBL document CHEMBL1782036, “Atovaquone derivatives as potent cytotoxic and apoptosis inducing agents” (Bioorg Med Chem Lett, 2009).
# pIC50: −log10 of the molar value. Active and inactive are the calls of the source. The rule behind the calls is not given here.
# What was measured:
# DU-145 [1] = assay: Growth inhibition of human DU145 cells after 72 hrs by MTT assay; type: functional, cell-based; details: DU-145, 72 h
# How it was run: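 Du145 human prostate carcinoma cells were screened by MTT cell-growth inhibition assay. IC50 values are means of three experiments.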
# DU-145 [2] = assay: Induction of apoptosis in human DU145 cells at 10 uM after 72 hrs by AnnexinV conjugated 7- AAD staining by flow cytometry; type: functional, cell-based
# How it was run: (§1)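 Du145 cells were treated for 72 h and stained with Annexin V conjugate plus 7-AAD. Flow cytometry read PS externalization and membrane integrity, scoring cells as live (double negative), early apoptotic, or late apoptotic/necrotic (double positive). Untreated cells served as the control.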
# IMR-90 = assay: Antiproliferative activity against human IMR90 cells after 72 hrs by MTT assay; type: cell-based; details: IMR-90, 72 h
# A549 = assay: Antiproliferative activity against human A549 cells after 72 hrs by MTT assay; type: functional, cell-based; details: A549, 72 h
# HeLa = assay: Antiproliferative activity against human HeLa cells after 72 hrs by MTT assay; type: functional, cell-based
# HepG2 = assay: Antiproliferative activity against human HepG2 cells after 72 hrs by MTT assay; type: functional, cell-based; details: HepG2, 72 h
# HT-1080 = assay: Antiproliferative activity against human HT1080 cells after 72 hrs by MTT assay; type: functional, cell-based; details: HT-1080, 72 h
# HT-29 = assay: Antiproliferative activity against human HT-29 cells after 72 hrs by MTT assay; type: functional, cell-based; details: HT-29, 72 h
# KB = assay: Antiproliferative activity against human KB cells after 72 hrs by MTT assay; type: functional, cell-based
# [3] = Antiproliferative activity against human L78 cells after 72 hrs by MTT assay; type: functional, cell-based; details: L78, 72 h
# MCF7 = assay: Antiproliferative activity against human MCF7 cells after 72 hrs by MTT assay; type: functional, cell-based; details: MCF7, 72 h
# MOLT-4 = assay: Antiproliferative activity against human MOLT4 cells after 72 hrs by MTT assay; type: functional, cell-based; details: MOLT-4, 72 h
# OS-RC-2 = assay: Antiproliferative activity against human OS-RC2 cells after 72 hrs by MTT assay; type: functional, cell-based; details: OS-RC-2, 72 h
# SGC-7901 = assay: Antiproliferative activity against human SGC7901 cells after 72 hrs by MTT assay; type: functional, cell-based; details: SGC-7901, 72 h
# U-251 = assay: Antiproliferative activity against human U251 cells after 72 hrs by MTT assay; type: functional, cell-based; details: U-251, 72 h
# DU-145 [4] = assay: Induction of apoptosis in human DU145 cells at 5 uM after 72 hrs by AnnexinV conjugated 7- AAD staining by flow cytometry; type: functional, cell-based; how it was run: as §1
# DU-145 [5] = assay: Induction of apoptosis in human DU145 cells assessed as caspase-9 activation at 1 to 10 uM after 24 hrs by Western blot analysis; type: functional, cell-based
# How it was run: (§2)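 Du145 lysates from dose-ranging treatment were analysed by Western blot for activation of caspase 9 and caspase 3.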
# DU-145 [6] = assay: Induction of apoptosis in human DU145 cells assessed as caspase-3 activation at 1 to 10 uM after 24 hrs by Western blot analysis; type: functional, cell-based; how it was run: as §2
# DU-145 [7] = assay: Induction of chromatin condensation in human DU145 cells at 20 uM by Hoechst 33342 staining by fluorescent microscopy; type: functional, cell-based
# How it was run: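 Du145 cells were exposed for 24 h, with 0.2% DMSO as the vehicle control. Nuclei were stained with Hoechst 33342 and viewed by fluorescence microscopy at 100× for chromatin condensation and nuclear shrinkage.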
# DU-145 [8] = assay: Induction of apoptosis in human DU145 cells at 10 uM assessed as live cell level after 72 hrs by AnnexinV conjugated 7- AAD staining by flow cytometry; type: functional; how it was run: as §1
# DU-145 [9] = assay: Induction of apoptosis in human DU145 cells at 10 uM assessed as early apoptosis level after 72 hrs by AnnexinV conjugated 7- AAD staining by flow cytometry; type: functional; how it was run: as §1
# DU-145 [10] = assay: Induction of apoptosis in human DU145 cells at 10 uM assessed as dead cell level after 72 hrs by AnnexinV conjugated 7- AAD staining by flow cytometry; type: functional
# How it was run: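 Du145 human prostate carcinoma cells exposed to compound for 72 h, then stained with Annexin V and 7-AAD and analysed by flow cytometry. Annexin V detects phosphatidylserine externalised to the outer membrane leaflet, and 7-AAD enters only membrane-compromised cells. Dead cells were those positive for both stains. Untreated cells served as control.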
compound,measurement,setting,value
O=C1C=C(N2CCN(c3ccccc3)CC2)C(=O)c2c(O)cccc21,pIC50,DU-145 [1],5.55
same,Activity,DU-145 [2],Active
same,pIC50,IMR-90,< 4.30
same,pIC50,A549,5.38
same,pIC50,HeLa,5.16
same,pIC50,HepG2,5.27
same,pIC50,HT-1080,5.09
same,pIC50,HT-29,5.54
same,pIC50,KB,5.15
same,pIC50,[3],5.44
same,pIC50,MCF7,5.28
same,pIC50,MOLT-4,< 4.30
same,pIC50,OS-RC-2,5.82
same,pIC50,SGC-7901,5.43
same,pIC50,U-251,5.21
same,Activity,DU-145 [4],Active
same,Activity,DU-145 [5],Dose-dependent effect
same,Activity,DU-145 [6],Dose-dependent effect
same,Activity,DU-145 [7],Active
same,Activity,DU-145 [8],2.8%
same,Activity,DU-145 [9],37.6%
same,Activity,DU-145 [10],58%
